Data as given in ChEMBL document CHEMBL4052637, “Discovery and Characterization of R/S-N-3-Cyanophenyl-N'-(6-tert-butoxycarbonylamino-3,4-dihydro-2,2-dimethyl-2H-1-benzopyran-4-yl)urea, a New Histone Deacetylase Class III Inhibitor Exerting Antiproliferative Activity against Cancer Cell Lines” (J Med Chem, 2017).
The source made the active and inactive calls. The rule behind the calls is not given here.

Legend:
[1] = target: T1, NAD-dependent protein deacetylase sirtuin-2 (Homo sapiens) (UniProt Q8IXJ6); assay: Inhibition of SIRT2 in human U373 cells assessed as increase of alpha-tubulin acetylation at 2 uM after 8 hrs by Western blotting method relative to control; type: cell-based
T1 sequence (whole entry): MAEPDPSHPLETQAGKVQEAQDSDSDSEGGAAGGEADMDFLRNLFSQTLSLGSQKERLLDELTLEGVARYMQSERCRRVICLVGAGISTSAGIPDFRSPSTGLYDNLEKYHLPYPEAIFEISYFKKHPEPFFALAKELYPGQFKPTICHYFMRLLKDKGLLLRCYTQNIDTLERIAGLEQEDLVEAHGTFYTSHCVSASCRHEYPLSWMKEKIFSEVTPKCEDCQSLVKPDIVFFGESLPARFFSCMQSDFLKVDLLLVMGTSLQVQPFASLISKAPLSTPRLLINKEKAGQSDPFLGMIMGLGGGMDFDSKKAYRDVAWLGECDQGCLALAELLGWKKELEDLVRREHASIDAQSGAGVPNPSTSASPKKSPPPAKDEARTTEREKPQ

[2] = target: T2, NAD-dependent protein deacetylase sirtuin-1 (Homo sapiens) (UniProt Q96EB6); assay: Inhibition of SIRT1 in human U373 cells assessed as increase of histone H4 acetylation at 2 uM after 8 hrs by Western blotting method relative to control; type: cell-based
T2 sequence (whole entry): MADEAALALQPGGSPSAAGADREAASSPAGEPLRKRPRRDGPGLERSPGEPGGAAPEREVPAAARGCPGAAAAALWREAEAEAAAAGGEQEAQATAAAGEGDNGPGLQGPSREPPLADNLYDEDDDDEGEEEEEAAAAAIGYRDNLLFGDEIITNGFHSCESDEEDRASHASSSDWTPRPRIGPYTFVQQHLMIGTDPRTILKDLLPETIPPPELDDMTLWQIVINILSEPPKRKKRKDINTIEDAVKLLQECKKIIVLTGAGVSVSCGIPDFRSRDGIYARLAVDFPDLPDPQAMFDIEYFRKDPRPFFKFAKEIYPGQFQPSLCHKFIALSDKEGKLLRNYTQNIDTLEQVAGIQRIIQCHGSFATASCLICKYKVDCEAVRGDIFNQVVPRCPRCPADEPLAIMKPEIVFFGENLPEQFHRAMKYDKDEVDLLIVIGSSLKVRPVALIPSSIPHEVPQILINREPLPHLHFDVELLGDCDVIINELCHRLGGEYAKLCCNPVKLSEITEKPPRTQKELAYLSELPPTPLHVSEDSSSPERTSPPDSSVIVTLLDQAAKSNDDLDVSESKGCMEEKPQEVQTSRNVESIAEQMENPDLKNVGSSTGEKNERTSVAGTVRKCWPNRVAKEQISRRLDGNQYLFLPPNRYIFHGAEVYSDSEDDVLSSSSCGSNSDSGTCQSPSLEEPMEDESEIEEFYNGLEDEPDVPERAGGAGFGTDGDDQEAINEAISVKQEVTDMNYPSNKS

Hs 683 [3] = assay: Cell cycle arrest in human Hs683 cells assessed as accumulation at sub-G1 phase at 2 uM after 24 to 48 hrs by propidium iodide staining-based flow cytometry; type: functional
Method in brief: (§1)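 Cells were exposed to compound at the IC50 for each line from the 72 h MTT assay, or to a reference HDAC inhibitor at 2 μM. Cell cycle distribution was analyzed after 24 and 48 h. Results are mean ± SD of three independent experiments, with p values against control cells.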

Hs 683 [4] = assay: Cell cycle arrest in human Hs683 cells assessed as accumulation at G1 phase at 2 uM after 24 to 48 hrs by propidium iodide staining-based flow cytometry; type: functional; method in brief: as §1
[5] = target: T2, NAD-dependent protein deacetylase sirtuin-1 (Homo sapiens); assay: Inhibition of SIRT1 in human Hs683 cells assessed as increase of histone H4 acetylation at 2 uM after 8 hrs by Western blotting method relative to control; type: cell-based
U-373MG ATCC = assay: Cell cycle arrest in human U373 cells assessed as accumulation at sub-G1 phase at 2 uM after 24 to 48 hrs by propidium iodide staining-based flow cytometry; type: functional; method in brief: as §1
[6] = target: T1, NAD-dependent protein deacetylase sirtuin-2 (Homo sapiens); assay: Inhibition of SIRT2 in human Hs683 cells assessed as increase of alpha-tubulin acetylation at 2 uM after 8 hrs by Western blotting method relative to control; type: cell-based

- fold change (FC) [1]: 18.6
- fold change (FC) [2]: 7.9
- fold change (FC) [5]: 12.6
- fold change (FC) [6]: 18.7
Compound: O=C(CCCCCCC(=O)Nc1ccccc1)NO
- Activity (Hs 683 [3]): Active
- Activity (Hs 683 [4]): Active
- Activity (U-373MG ATCC): Active
